The text below walks through data of ChEMBL document CHEMBL1142566, “Natural and synthetic 2,2-dimethylpyranocoumarins with antibacterial activity” (2005).

Type in all cases: functional
In test [1] the test system is Escherichia coli. The experiment in a line: Antimicrobial activity against Escherichia coli ATCC 25922 after 24 hrs by disk diffusion assay. Put shortly:
(§1)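 Bauer-Kirby disk diffusion on trypticase Mueller-Hinton agar. Plates were seeded with ATCC reference strains to a final 10⁷ cell/mL. Test compounds were dissolved in DMSO and applied to 6 mm paper disks, with solvent-only disks as negative control. Plates were incubated 24 h at 37 °C. Inhibition zone diameter (mm) was averaged over three experiments and scored <7 (-), 7-10 (+), 11-16 (++), >16 (+++).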

Test [2] has as its system Klebsiella pneumoniae. Briefly: Antimicrobial activity against Klebsiella pneumoniae ATCC 13883 after 24 hrs by disk diffusion assay. The method in brief: as §1
In test [3] the test system is Staphylococcus epidermidis. The experiment in a line: Antimicrobial activity against Staphylococcus epidermidis ATCC 12228 after 24 hrs by disk diffusion assay. Put shortly: as §1
For test [4], the system named is Pseudomonas aeruginosa. Briefly: Antimicrobial activity against Pseudomonas aeruginosa ATCC 27853 after 24 hrs by disk diffusion assay. Put shortly: as §1
Test [5] has as its system Staphylococcus aureus. Briefly: Antimicrobial activity against Staphylococcus aureus ATCC 25923 after 24 hrs by disk diffusion assay. The method in brief: as §1
Test [6] concerns Proteus mirabilis. The experiment in a line: Antimicrobial activity against Proteus mirabilis after 24 hrs by disk diffusion assay. Put shortly: as §1
For test [7], the system named is Enterobacter cloacae. Briefly: Antimicrobial activity against Enterobacter cloacae ATCC 13047 after 24 hrs by disk diffusion assay. Put shortly:
as §1

The source made the active and inactive calls. No cut-off for these calls is given here.

With `CC1(C)Oc2ccc3ccc(=O)oc3c2[C@H](OC(=O)c2ccccc2)[C@H]1Br`, the “inhibition zone (IZ)” value in test [1], in test [2], in test [3], in test [4], in test [5] and in test [6] was 7 mm in each case. Further, the “inhibition zone (IZ)” value in test [7] was found to be 7 mm.

In the case of `CC(=O)O[C@H]1c2c(ccc3ccc(=O)oc23)OC(C)(C)[C@H]1OC(C)=O`, the outcome in test [1], in test [2], in test [3], in test [4], in test [5] and in test [6] was inactive. Moreover, the result in test [7] was inactive.

Regarding `CC1(C)C=Cc2cc3ccc(=O)oc3cc2O1`, the result in test [1], in test [2], in test [3], in test [4], in test [5] and in test [6] was inactive. Besides, the outcome in test [7] was inactive.

As for `CC(=O)Oc1cc2oc(=O)ccc2c2c1C=CC(C)(C)O2`, the “inhibition zone (IZ)” value in test [1], in test [2], in test [3], in test [4], in test [5] and in test [6] was 7 mm each time. Moreover, the “inhibition zone (IZ)” value in test [7] turned out to be 7 mm.

With `COc1cc(OC)c2ccc(=O)oc2c1` [CITROPTEN], the “inhibition zone (IZ)” value in test [1] was determined as 7 mm; in test [2], 7 mm; in test [3], 11 mm; in test [4], 11 mm; in test [5], 7 mm; in test [6], 7 mm. In addition, the “inhibition zone (IZ)” value in test [7] turned out to be 7 mm.

Take `CC1(C)C=Cc2c(cc(O)c3ccc(=O)oc23)O1`: the result in test [1], in test [2], in test [3], in test [4], in test [5] and in test [6] was inactive. Further, the result in test [7] was inactive.
